# Experiments:
# [1] = Growth inhibition of human CNS cancer cells after 48 hrs by SRB assay; type: functional; details: Cancer cell lines
# Outline: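 Five-log dose range against NCI tumor cell lines, monitoring GI50, TGI and LC50 for each cell line; MG-MID values derived across the panel; 5-fluorouracil positive control.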
# [2] = Growth inhibition of human NCI-H23 cells at 10 uM after 48 hrs by SRB assay relative to control; type: functional; details: NCI-H23, 48 h, read-out: GI
# Outline: (§1)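 NCI 60-cell-line panel, nine tumor subpanels; compounds tested at a single dose of 10 μM in the primary screen.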
# [3] = Growth inhibition of human M14 cells at 10 uM after 48 hrs by SRB assay relative to control; type: functional; details: M14, 48 h, read-out: GI; outline: as §1
# [4] = Growth inhibition of human SF268 cells at 10 uM after 48 hrs by SRB assay relative to control; type: functional; details: SF-268, 48 h, read-out: GI; outline: as §1
# [5] = Growth inhibition of human ovarian cancer cells after 48 hrs by SRB assay; type: functional; details: Cancer cell lines
# Outline: (§2)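 Follow-up NCI panel testing over a 5-log dose range for each cell line. GI50, TGI and LC50 were monitored, with 5-fluorouracil run as the positive control. Values are grouped by tumour subpanel.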
# [6] = Growth inhibition of human KM12 cells at 10 uM after 48 hrs by SRB assay relative to control; type: functional; details: KM12, 48 h, read-out: GI; outline: as §1
# [7] = tested on: Leukemia cell; experiment: Potency index, ratio of 5-fluorouracil GI50 to compound GI50 for human leukemia cells; type: functional
# Outline: (§3)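 GI50 for each cell line came from NCI panel testing over a 5-log dose range, with 5-fluorouracil tested alongside as the reference drug. The index relates the 5-fluorouracil GI50 to the compound GI50 within each tumour subpanel.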
# [8] = Growth inhibition of human HOP62 cells at 10 uM after 48 hrs by SRB assay relative to control; type: functional; details: HOP-62, 48 h, read-out: GI; outline: as §1
# [9] = Growth inhibition of human SW620 cells at 10 uM after 48 hrs by SRB assay relative to control; type: functional; details: SW-620, 48 h, read-out: GI
# Outline: (§4)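 Primary screen across the full NCI 60 human tumour cell line panel, which covers nine tumour subpanels. A single dose of 10 μM was applied to each line, and growth was recorded for each cell line.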
# [10] = tested on: Cancer cell lines; experiment: Potency index, ratio of 5-fluorouracil GI50 to compound GI50 for human CNS cancer cells; type: functional; outline: as §3
# [11] = Growth inhibition of human SR cells at 10 uM after 48 hrs by SRB assay relative to control; type: functional; details: read-out: GI; outline: as §4
# [12] = Growth inhibition of human MCF7 cells at 10 uM after 48 hrs by SRB assay relative to control; type: functional; details: MCF7, 48 h, read-out: GI; outline: as §1
# [13] = tested on: Melanoma cell; experiment: Potency index, ratio of 5-fluorouracil GI50 to compound GI50 for human melanoma cells; type: functional; outline: as §3
# [14] = tested on: Cancer cell lines; experiment: Potency index, ratio of 5-fluorouracil GI50 to compound GI50 for human ovarian cancer cells; type: functional; outline: as §3
# [15] = Growth inhibition of human Caki1 cells at 10 uM after 48 hrs by SRB assay relative to control; type: functional; details: CAKI-1, 48 h, read-out: GI; outline: as §1
# [16] = Growth inhibition of human HL-60(TB) cells at 10 uM after 48 hrs by SRB assay relative to control; type: functional; details: HL-60, 48 h, read-out: GI
# Outline: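 NCI disease-oriented human tumour cell line screen: primary single-dose assay at 10 μM across the full 60-cell-line panel spanning nine tumour subpanels.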
# [17] = Growth inhibition of human RXF393 cells at 10 uM after 48 hrs by SRB assay relative to control; type: functional; details: RXF 393, 48 h, read-out: GI; outline: as §1
# [18] = Growth inhibition of human MDA-MB-231 cells at 10 uM after 48 hrs by SRB assay relative to control; type: functional; details: MDA-MB-231, 48 h, read-out: GI; outline: as §1
# [19] = Growth inhibition of human SF295 cells at 10 uM after 48 hrs by SRB assay relative to control; type: functional; details: SF-295, 48 h, read-out: GI; outline: as §1
# [20] = Growth inhibition of human UACC257 cells at 10 uM after 48 hrs by SRB assay relative to control; type: functional; details: UACC-257, 48 h, read-out: GI; outline: as §4
# [21] = Growth inhibition of human NCI-H522 cells at 10 uM after 48 hrs by SRB assay relative to control; type: functional; details: NCI-H522, 48 h, read-out: GI; outline: as §1
# [22] = target: T1, Dihydrofolate reductase (Bos taurus, UniProt P00376); experiment: Inhibition of bovine liver DHFR preincubated for 2 mins followed by addition of FH2 as substrate and NADPH
# T1 sequence (P00376 whole entry): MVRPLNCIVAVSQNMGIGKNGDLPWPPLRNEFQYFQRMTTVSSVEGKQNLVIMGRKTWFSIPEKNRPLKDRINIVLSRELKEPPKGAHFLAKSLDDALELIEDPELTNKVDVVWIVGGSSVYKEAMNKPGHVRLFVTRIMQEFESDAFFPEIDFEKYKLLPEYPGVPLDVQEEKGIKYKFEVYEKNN
# [23] = Growth inhibition of human NCI/ADR-RES cells at 10 uM after 48 hrs by SRB assay relative to control; type: functional; details: read-out: GI; outline: as §1
# [24] = Growth inhibition of human SKOV3 cells at 10 uM after 48 hrs by SRB assay relative to control; type: functional; details: SK-OV-3, 48 h, read-out: GI; outline: as §4
# [25] = Growth inhibition of human HOP92 cells at 10 uM after 48 hrs by SRB assay relative to control; type: functional; details: HOP-92, 48 h, read-out: GI; outline: as §1
# [26] = Growth inhibition of human A498 cells at 10 uM after 48 hrs by SRB assay relative to control; type: functional; details: A498, 48 h, read-out: GI; outline: as §1
# [27] = tested on: Cancer cell lines; experiment: Potency index, ratio of 5-fluorouracil GI50 to compound GI50 for human breast cancer cells; type: functional; outline: as §3
# [28] = Growth inhibition of human renal cancer cells after 48 hrs by SRB assay; type: functional; details: Cancer cell lines; outline: as §2
# [29] = Growth inhibition of human leukemia cells after 48 hrs by SRB assay; type: functional; details: Leukemia cell; for CC50: read-out: LC50 (the source's name); outline: as §2
# [30] = Growth inhibition of human BT549 cells at 10 uM after 48 hrs by SRB assay relative to control; type: functional; details: BT-549, 48 h, read-out: GI; outline: as §1
# [31] = tested on: Cancer cell lines; experiment: Potency index, ratio of 5-fluorouracil GI50 to compound GI50 for human renal cancer cells; type: functional; outline: as §3
# [32] = Growth inhibition of human PC3 cells at 10 uM after 48 hrs by SRB assay relative to control; type: functional; details: PC-3, 48 h, read-out: GI; outline: as §1
# [33] = Growth inhibition of human OVCAR3 cells at 10 uM after 48 hrs by SRB assay relative to control; type: functional; details: OVCAR-3, 48 h, read-out: GI; outline: as §1
SMILES,GI50 [1] [µM],"LC50 (lethal concentration, 50% net cell kill) [1] [µM]",TGI [1] [µM],inhibition of growth at 10 µM [2] [%],inhibition of growth at 10 µM [3] [%],inhibition of growth at 10 µM [4] [%],GI50 [5] [µM],LC50 (50% lethal concentration) [5] [µM],TGI [5] [µM],inhibition of growth at 10 µM [6] [%],RatioGI50 [7],inhibition of growth at 10 µM [8] [%],inhibition of growth at 10 µM [9] [%],RatioGI50 [10],inhibition of growth at 10 µM [11] [%],inhibition of growth at 10 µM [12] [%],RatioGI50 [13],RatioGI50 [14],inhibition of growth at 10 µM [15] [%],inhibition of growth at 10 µM [16] [%],other results
COc1cc(CSc2nc3ccc(C)cc3c(=O)n2-c2ccccc2)cc(OC)c1OC,5.4,> 100,60.9,78,82.8,52.6,4,> 100,84.6,74.7,10,62.2,70.3,10,79.7,80.1,10,10,72.4,87.8,inhibition of growth at 10 µM [17]: 85.8%; inhibition of growth at 10 µM [18]: 62.1%; inhibition of growth at 10 µM [19]: 67.2%; inhibition of growth at 10 µM [20]: 49.8%; inhibition of growth at 10 µM [21]: 91.7%; IC50 [22]: 7 µM; inhibition of growth at 10 µM [23]: 82.2%; inhibition of growth at 10 µM [24]: 86.4%; inhibition of growth at 10 µM [25]: 32.1%; inhibition of growth at 10 µM [26]: 84%; RatioGI50 [27]: 10; GI50 [28]: 4.2 µM; LC50 [28]: > 100 µM; TGI [28]: 76.9 µM; GI50 [29]: 1.8 µM; TGI [29]: > 100 µM; CC50 [29]: > 100 µM; inhibition of growth at 10 µM [30]: 80.4%; RatioGI50 [31]: 10; inhibition of growth at 10 µM [32]: 51%
COc1cc2nc(SCc3cc(OC)c(OC)c(OC)c3)n(Cc3ccccc3)c(=O)c2cc1OC,3.4,80.6,24.5,79.6,85.2,62.2,6.4,> 100,62.7,84.6,2 - 10,58.6,66.6,2 - 10,93.8,89.9,2 - 10,2 - 10,74.3,88.1,inhibition of growth at 10 µM [17]: 95.5%; inhibition of growth at 10 µM [18]: 64%; inhibition of growth at 10 µM [19]: 80.3%; inhibition of growth at 10 µM [20]: 36.7%; inhibition of growth at 10 µM [33]: 93.8%; IC50 [22]: 2 µM; inhibition of growth at 10 µM [24]: 70.2%; inhibition of growth at 10 µM [25]: 37.4%; RatioGI50 [27]: 2 - 10; GI50 [28]: 4.7 µM; LC50 [28]: 85.7 µM; TGI [28]: 49.1 µM; GI50 [29]: 1.9 µM; TGI [29]: > 100 µM; CC50 [29]: > 100 µM; inhibition of growth at 10 µM [30]: 83.2%; RatioGI50 [31]: 2 - 10; inhibition of growth at 10 µM [32]: 51.2%
